These results are taken from ChEMBL document CHEMBL1141169, “Discovery of 5-arylsulfonamido-3-(pyrrolidin-2-ylmethyl)-1H-indole derivatives as potent, selective 5-HT6 receptor agonists and antagonists” (J Med Chem, 2005).

In experiment [1] the target is T1, 5-hydroxytryptamine receptor 6 (Homo sapiens, UniProt P50406). As to conditions: HeLa.
For experiment [2], the target named is T2, 5-hydroxytryptamine receptor 1A (Homo sapiens, UniProt P08908).
T2 sequence (P08908 whole entry): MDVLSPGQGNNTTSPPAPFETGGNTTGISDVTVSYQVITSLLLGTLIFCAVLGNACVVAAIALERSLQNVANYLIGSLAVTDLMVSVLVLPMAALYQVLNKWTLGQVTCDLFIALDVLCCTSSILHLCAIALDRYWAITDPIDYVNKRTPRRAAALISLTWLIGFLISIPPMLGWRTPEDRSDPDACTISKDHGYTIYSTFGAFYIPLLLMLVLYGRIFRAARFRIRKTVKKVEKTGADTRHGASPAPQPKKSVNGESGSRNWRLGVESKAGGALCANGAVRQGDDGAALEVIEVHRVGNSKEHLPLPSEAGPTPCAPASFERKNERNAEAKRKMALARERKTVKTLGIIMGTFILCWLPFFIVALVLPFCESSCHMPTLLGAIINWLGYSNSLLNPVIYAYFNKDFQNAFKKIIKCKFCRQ
Kind of experiment: Inhibition of [3H]8-OH-DPAT binding to human 5-hydroxytryptamine 1A receptor expressed in CHO cells. It is filed as cell-based. Summed up:
(§1)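 Radioligands: 5-HT1A, 8-hydroxy-[3H]-DPAT; 5-HT2C, [3H]-5-HT; 5-HT2A, [125I]DOI; D2, D3 and D4, [3H]spiperone. Ki determined in triplicate, or n = 1 where footnoted.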

Experiment [3] concerns the target 5-hydroxytryptamine receptor 7 (Homo sapiens, UniProt P34969). Kind of experiment: Inhibition of [3H]-LSD binding to 5-hydroxytryptamine 7 receptor expressed in CHO cells. The experiment is classed as cell-based. Summed up:
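Displacement of [3H]-LSD from human 5-HT7 receptor clone stably expressed in CHO cells. Ki in triplicate, or n = 1 where footnoted.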

Experiment [4] concerns the target T3, 5-hydroxytryptamine receptor 2A (Homo sapiens, UniProt P28223). Briefly: Inhibition of [125I]DOI binding to human 5-hydroxytryptamine 2A receptor expressed in CHO cells. The experiment is classed as cell-based. In short, it runs like this: as §1
Experiment [5] has as its target T1, 5-hydroxytryptamine receptor 6. Briefly: Inhibition of [3H]LSD binding to human 5-hydroxytryptamine 6 receptor expressed in HeLa cells. It is filed as cell-based. In short, it runs like this:
(§2)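 Competition binding against [3H]-LSD on cloned human 5-HT6 receptors stably expressed in HeLa cells. Ki determined in triplicate; single-point lines are % inhibition at 1000 nM.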

Experiment [6] deals with D(2) dopamine receptor (Homo sapiens, UniProt P14416). Kind of experiment: Inhibition of [3H]spiperone binding to human dopamine receptor D2 expressed in CHO-K1 cells. It is filed as cell-based. Summed up:
as §1

In experiment [7] the target is D(3) dopamine receptor (Homo sapiens, UniProt P35462). Briefly: Inhibition of [3H]spiperone binding to human dopamine receptor D3 expressed in CHO-K1 cells. It is filed as cell-based. In short, it runs like this:
as §1

Experiment [8] deals with T4, 5-hydroxytryptamine receptor 1F (Homo sapiens, UniProt P30939).
T4 sequence (P30939 whole entry): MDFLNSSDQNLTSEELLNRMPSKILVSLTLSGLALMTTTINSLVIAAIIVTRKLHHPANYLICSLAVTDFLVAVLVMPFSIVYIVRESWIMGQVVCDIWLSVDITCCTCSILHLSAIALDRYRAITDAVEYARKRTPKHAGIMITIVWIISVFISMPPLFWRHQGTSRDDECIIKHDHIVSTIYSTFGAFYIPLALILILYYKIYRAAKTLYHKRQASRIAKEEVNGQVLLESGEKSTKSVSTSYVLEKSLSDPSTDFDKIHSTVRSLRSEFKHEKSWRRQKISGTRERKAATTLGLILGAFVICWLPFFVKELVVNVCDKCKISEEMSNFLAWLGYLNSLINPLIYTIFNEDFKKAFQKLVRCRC
Briefly: Inhibition of [3H]8-OH-DPAT binding to human 5-hydroxytryptamine 1F receptor expressed in CHO cells. The experiment is classed as cell-based.

Experiment [9] concerns the target T1, 5-hydroxytryptamine receptor 6. Briefly: Effective agonist concentration in cAMP release assay in HeLa cells expressing human 5-hydroxytryptamine 6 receptor. It is filed as functional, cell-based. In short, it runs like this:
(§3)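 cAMP production read out across a range of ligand concentrations in HeLa cells stably transfected with the human 5-HT6 receptor, ligand given alone as agonist. EC50 and Emax each determined in triplicate.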

The target of experiment [10] is 5-hydroxytryptamine receptor 1D (Homo sapiens, UniProt P28221). Briefly: Inhibition of [3H]-8-OH-DPAT binding to human 5-hydroxytryptamine 1D receptor expressed in CHO cells. It is filed as cell-based.
Chain of 5-hydroxytryptamine receptor 1D (P28221 whole entry): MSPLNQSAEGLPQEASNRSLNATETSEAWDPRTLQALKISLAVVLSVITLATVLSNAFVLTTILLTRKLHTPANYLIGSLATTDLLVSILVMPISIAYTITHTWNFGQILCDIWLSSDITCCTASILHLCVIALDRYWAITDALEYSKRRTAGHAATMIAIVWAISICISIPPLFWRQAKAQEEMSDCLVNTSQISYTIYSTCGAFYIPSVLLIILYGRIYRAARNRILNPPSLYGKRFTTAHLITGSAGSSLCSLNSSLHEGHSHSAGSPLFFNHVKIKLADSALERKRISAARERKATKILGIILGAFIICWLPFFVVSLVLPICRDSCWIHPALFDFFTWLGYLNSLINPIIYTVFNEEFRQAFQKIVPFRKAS
Experiment [11] addresses T1, 5-hydroxytryptamine receptor 6. Kind of experiment: Maximum percentage agonism of cAMP production in HeLa cells expressing human 5-hydroxytryptamine 6 receptor. It is filed as functional, cell-based. In short, it runs like this:
as §3
Background: Changes in cAMP serve as a functional read-out for many G protein-coupled receptors.

For experiment [12], the target named is T5, 5-hydroxytryptamine receptor 2C (Homo sapiens, UniProt P28335).
T5 sequence (P28335 whole entry): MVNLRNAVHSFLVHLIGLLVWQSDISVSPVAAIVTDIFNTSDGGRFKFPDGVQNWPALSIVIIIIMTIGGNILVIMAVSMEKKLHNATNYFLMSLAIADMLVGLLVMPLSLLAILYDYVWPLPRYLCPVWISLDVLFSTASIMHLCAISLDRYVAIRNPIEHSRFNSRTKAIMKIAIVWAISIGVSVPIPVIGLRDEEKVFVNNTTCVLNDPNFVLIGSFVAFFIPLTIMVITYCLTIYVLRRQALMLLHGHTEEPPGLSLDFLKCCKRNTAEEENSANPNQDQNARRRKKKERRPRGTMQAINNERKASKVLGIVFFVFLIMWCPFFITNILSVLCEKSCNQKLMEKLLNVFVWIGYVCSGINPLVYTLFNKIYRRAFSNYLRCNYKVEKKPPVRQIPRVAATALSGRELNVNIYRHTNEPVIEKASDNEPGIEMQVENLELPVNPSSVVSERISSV
Briefly: Inhibition of [3H]5-HT binding to human 5-hydroxytryptamine 2C receptor expressed in CHO cells. The experiment is classed as cell-based. Summed up:
as §1

Experiment [13] deals with T6, D(4) dopamine receptor (Homo sapiens, UniProt P21917).
T6 sequence (P21917 whole entry): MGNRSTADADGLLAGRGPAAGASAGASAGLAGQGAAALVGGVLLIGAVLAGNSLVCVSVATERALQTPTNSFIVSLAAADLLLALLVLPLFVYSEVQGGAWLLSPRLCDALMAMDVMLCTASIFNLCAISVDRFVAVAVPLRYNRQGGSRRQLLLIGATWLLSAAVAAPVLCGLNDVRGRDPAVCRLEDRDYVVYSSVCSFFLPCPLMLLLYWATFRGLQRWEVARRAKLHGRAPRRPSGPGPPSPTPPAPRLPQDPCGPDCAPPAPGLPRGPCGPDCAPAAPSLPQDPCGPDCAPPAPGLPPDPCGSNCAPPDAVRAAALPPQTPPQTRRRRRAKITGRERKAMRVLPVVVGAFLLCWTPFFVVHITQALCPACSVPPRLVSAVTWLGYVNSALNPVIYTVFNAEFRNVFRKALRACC
Kind of experiment: Inhibition of [3H]spiperone binding to human dopamine receptor D4 expressed in CHO-K1 cells. The experiment is classed as cell-based. In short, it runs like this:
as §1

Experiment [14] has as its target T3, 5-hydroxytryptamine receptor 2A. Briefly: Percentage inhibition of [125I]DOI binding to human 5-hydroxytryptamine 2A receptor expressed in CHO cells at 1000 nM. The experiment is classed as cell-based.
For experiment [15], the target named is T1, 5-hydroxytryptamine receptor 6. Kind of experiment: Percentage inhibition of [3H]LSD binding to human 5-hydroxytryptamine 6 receptor expressed in HeLa cells at 1000 nM. The experiment is classed as cell-based. In short, it runs like this:
as §2

Chain of D(2) dopamine receptor (P14416 whole entry): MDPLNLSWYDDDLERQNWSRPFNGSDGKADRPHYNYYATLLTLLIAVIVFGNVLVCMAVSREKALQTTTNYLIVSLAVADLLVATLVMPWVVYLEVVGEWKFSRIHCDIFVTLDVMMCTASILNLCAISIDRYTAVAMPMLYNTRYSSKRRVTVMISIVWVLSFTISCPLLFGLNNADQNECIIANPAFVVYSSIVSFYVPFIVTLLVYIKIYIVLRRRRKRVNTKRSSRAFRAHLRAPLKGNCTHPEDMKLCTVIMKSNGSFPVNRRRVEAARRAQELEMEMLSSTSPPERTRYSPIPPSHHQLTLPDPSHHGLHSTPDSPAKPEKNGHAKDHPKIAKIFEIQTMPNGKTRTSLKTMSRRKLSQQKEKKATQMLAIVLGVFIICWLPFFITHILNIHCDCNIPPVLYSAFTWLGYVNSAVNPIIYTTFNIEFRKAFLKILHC
Chain of D(3) dopamine receptor (P35462 whole entry): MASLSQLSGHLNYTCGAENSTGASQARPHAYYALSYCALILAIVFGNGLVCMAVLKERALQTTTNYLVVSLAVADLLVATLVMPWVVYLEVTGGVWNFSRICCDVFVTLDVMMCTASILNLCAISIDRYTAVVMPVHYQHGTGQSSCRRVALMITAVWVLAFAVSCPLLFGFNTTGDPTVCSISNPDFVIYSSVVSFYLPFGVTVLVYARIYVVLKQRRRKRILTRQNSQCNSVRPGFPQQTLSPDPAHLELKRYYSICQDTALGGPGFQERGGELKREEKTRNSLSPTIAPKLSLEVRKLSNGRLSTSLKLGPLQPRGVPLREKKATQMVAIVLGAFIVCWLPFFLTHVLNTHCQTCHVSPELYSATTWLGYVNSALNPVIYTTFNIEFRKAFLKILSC
T1 sequence (P50406 whole entry): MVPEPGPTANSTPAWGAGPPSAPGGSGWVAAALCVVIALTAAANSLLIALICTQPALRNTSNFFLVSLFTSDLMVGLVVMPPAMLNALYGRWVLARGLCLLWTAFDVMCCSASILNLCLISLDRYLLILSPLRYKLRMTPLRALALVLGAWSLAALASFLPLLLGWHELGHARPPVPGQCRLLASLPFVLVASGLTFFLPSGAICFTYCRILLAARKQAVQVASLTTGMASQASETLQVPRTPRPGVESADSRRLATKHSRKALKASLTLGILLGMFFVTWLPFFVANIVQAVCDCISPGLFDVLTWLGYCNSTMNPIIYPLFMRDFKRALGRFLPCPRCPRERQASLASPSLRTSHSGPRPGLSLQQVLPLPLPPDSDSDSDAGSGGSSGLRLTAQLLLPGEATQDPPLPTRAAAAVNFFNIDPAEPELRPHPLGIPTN
T3 sequence (P28223 whole entry): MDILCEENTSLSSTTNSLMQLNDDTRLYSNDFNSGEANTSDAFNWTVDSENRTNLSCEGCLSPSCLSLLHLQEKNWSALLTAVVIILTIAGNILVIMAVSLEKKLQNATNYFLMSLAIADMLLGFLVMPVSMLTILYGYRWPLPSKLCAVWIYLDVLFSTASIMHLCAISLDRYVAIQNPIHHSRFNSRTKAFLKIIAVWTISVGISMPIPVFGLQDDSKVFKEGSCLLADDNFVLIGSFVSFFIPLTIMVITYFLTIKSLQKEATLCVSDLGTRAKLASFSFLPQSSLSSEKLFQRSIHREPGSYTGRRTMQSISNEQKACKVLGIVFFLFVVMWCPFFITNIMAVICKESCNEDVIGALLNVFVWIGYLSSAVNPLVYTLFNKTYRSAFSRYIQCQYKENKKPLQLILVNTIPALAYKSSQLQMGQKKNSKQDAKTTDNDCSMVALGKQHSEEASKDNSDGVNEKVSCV
Chain of 5-hydroxytryptamine receptor 7 (P34969 whole entry): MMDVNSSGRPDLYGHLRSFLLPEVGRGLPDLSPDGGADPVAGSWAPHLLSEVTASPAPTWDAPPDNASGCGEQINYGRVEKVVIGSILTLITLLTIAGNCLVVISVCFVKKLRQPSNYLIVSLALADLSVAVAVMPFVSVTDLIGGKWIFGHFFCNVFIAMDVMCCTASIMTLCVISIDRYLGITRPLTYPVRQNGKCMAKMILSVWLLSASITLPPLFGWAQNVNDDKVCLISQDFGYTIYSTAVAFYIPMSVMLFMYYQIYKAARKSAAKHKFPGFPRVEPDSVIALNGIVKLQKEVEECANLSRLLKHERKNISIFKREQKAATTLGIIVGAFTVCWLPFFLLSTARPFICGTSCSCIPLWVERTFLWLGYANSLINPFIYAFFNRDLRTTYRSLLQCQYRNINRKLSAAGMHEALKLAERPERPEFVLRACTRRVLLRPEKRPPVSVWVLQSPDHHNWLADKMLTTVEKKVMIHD

Consider `COc1ccc2c(c1)c(CCN(C)C)cn2S(=O)(=O)c1ccccc1`, for which, in experiment [1], the Affinity came to 16 nM.

Usually Ki stands for the dissociation constant of the complex between target and ligand, obtained from inhibition or displacement. The EC50 is the concentration needed to bring the measured effect to its halfway point. Higher therefore signals lower potency in that assay. As usually defined, the Emax is the maximal effect, on the per cent scale that the assay sets. Take `CN1CCC[C@@H]1Cc1c[nH]c2ccc(NS(=O)(=O)c3cccc(Cl)c3)cc12`: the inhibition constant (Ki) in experiment [2] is 200 nM; in experiment [3], 24 nM; in experiment [4], 269 nM; in experiment [5] it was 0.4 nM; in [6], > 2000 nM; in experiment [7] it was 930 nM. The Ki was 2.7 nM in experiment [8], 4.7 nM in experiment [10], 231 nM in experiment [12] and > 5000 nM in [13]. The compound further displayed an EC50 in experiment [9] of 1.6 nM. In experiment [11], this compound displayed an Emax of 100%.

`O=S(=O)(Nc1ccc2[nH]cc(C[C@H]3CCCN3)c2c1)c1ccccc1Cl`: the Ki in experiment [2] is 552 nM; in experiment [5] it was 3 nM; in [6], > 5000 nM; in [7], > 5000 nM; in [8], 12.3 nM; in [10], > 1000 nM. Also, the Ki in [12] is 566 nM; in experiment [13], > 5000 nM. The EC50 in [9] came out at 1.3 nM. The Emax in [11] was 100%.

With `CN1CCC[C@@H]1Cc1c[nH]c2ccc(NS(=O)(=O)c3ccccc3Cl)cc12`, the Ki in [2] is 170 nM; in [3], 74 nM; in experiment [4], 367 nM; in experiment [5], 1 nM; in [6], > 2000 nM; in experiment [7], > 1000 nM. The Ki is 16 nM in experiment [8], 29.5 nM in [10], 289 nM in experiment [12] and > 5000 nM in [13]. Moreover, in experiment [9], the midpoint of the response, the EC50, lay at 1.1 nM. In [11], the Emax stood at 100%.

The inhibition is the change of the read-out against control, counted positive when it falls. The low end stands for a weak effect, the high end for a strong effect. Take `O=S(=O)(Cc1ccccc1I)Nc1ccc2[nH]cc(C[C@H]3CCCN3)c2c1`: the inhibition in experiment [14] amounted to 42%. For the same compound, in [11], the Emax came out at 100%.

In turn, `COc1ccc(S(=O)(=O)Nc2ccc3[nH]cc(C[C@@H]4CCCN4)c3c2)cc1` came in with an inhibition in experiment [15] of 64%.

The compound `O=S(=O)(Nc1ccc2[nH]cc(C[C@@H]3CCCN3)c2c1)c1ccc(F)cc1` gave an inhibition in experiment [15] of 74%.
